By MRT is commonly meant the average time that molecules of a dose stay in the body. The Tmax is the time at which the peak concentration occurs.

Series [1] concerns rats. As to conditions: 14 to 21 g/kg bw/day; cited from earlier work.
The nature of series [2]: In vivo oral gavage study, blood. As to conditions: male rabbits, 60 g HED. More on the design: species or system New Zealand White rabbits. In outline: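 Male adult New Zealand White rabbits (3.0 ± 0.3 kg) on high-fibre diet, fasted ~16 h, stratified by body weight, n=6/group. Free or pea-protein-nanoparticle-encapsulated test compound was given by oral gavage at 60 g per 70 kg adult HED, scaled by rabbit body-surface-area factors to an individual per-kg dose. Marginal ear vein blood was sampled pre-dose to 24 h (11 time-points); BHB was measured by assay kit.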

Regarding `C[C@@H](O)CC(=O)OCC(O)CO` (stereo partly drawn) [KM, (R)-3-hydroxybutyrate monoglyceride], the “systemic toxicity in vivo” value in series [1] is “no systemic toxicity”. Further, the “[BHB]max” value in series [2] came out at 1.33 mmol/L. In series [2] (blood BHB), the MRT came out at 6.60 h and the Tmax came out at 0.75 h.

The values are drawn from PMC12744579 (Nanotechnology, Science and Applications, 2025).
